Experimental data reported in ChEMBL document CHEMBL4229483, “Synthesis and evaluation of an orally available "Y"-shaped biaryl peroxisome proliferator-activated receptor δ agonist” (Bioorg Med Chem, 2018).

Assays:
[1] = molecular target: T1, Peroxisome proliferator-activated receptor alpha (Homo sapiens, UniProt Q07869); assay: Transactivation of human PPARalpha expressed in monkey CV-1 cells coexpressing TK-PPRE-Luc after 24 hrs by luciferase reporter gene assay; format: cell-based
T1 sequence (Q07869 whole entry): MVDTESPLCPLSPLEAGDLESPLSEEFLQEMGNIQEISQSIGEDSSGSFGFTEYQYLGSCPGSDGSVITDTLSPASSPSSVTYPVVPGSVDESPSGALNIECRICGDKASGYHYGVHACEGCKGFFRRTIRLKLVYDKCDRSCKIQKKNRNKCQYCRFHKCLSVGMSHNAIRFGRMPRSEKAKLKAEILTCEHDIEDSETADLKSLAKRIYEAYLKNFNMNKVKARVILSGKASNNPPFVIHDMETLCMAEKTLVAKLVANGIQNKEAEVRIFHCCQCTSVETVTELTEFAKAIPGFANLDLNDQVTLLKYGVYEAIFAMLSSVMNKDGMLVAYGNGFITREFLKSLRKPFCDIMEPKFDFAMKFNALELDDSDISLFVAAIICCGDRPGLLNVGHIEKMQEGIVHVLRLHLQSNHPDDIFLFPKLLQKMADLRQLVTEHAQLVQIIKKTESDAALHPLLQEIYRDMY

[2] = molecular target: T2, Peroxisome proliferator-activated receptor delta (Homo sapiens, UniProt Q03181); assay: Transactivation of human PPARdelta expressed in monkey CV-1 cells coexpressing TK-PPRE-Luc after 24 hrs by luciferase reporter gene assay; format: cell-based
T2 sequence (Q03181 whole entry): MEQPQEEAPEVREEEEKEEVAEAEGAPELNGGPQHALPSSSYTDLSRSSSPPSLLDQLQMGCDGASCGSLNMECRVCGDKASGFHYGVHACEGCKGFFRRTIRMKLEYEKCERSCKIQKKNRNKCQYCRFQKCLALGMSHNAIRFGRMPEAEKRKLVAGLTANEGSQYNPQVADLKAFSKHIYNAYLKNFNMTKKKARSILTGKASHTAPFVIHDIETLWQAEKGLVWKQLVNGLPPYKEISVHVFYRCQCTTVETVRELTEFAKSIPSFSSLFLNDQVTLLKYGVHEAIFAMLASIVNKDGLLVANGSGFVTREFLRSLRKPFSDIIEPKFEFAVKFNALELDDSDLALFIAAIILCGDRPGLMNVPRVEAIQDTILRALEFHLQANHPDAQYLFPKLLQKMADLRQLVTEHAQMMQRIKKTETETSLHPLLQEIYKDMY
Outline: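 Agonist activity tested in transiently transfected CV-1 cells by reporter assay. EC50 is the molar concentration giving 50% of the maximal reporter activity.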

[3] = molecular target: T3, Peroxisome proliferator-activated receptor gamma (Homo sapiens, UniProt P37231); assay: Transactivation of human PPARgamma expressed in monkey CV-1 cells coexpressing TK-PPRE-Luc after 24 hrs by luciferase reporter gene assay; format: cell-based
T3 sequence (P37231 whole entry): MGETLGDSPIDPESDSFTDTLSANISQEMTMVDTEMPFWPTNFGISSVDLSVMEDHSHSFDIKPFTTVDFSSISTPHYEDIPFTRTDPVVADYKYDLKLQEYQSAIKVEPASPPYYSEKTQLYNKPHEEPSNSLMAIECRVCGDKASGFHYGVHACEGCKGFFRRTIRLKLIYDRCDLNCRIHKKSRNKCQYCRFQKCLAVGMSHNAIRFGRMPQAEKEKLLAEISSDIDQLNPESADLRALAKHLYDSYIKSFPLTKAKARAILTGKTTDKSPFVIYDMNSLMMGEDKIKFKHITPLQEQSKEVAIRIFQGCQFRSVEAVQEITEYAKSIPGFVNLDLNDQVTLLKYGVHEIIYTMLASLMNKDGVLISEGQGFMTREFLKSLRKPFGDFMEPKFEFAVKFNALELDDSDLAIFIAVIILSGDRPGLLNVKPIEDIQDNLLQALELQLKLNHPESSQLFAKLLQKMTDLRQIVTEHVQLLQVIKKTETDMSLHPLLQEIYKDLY

[4] = Metabolic stability in rat liver microsomes assessed as parent compound remaining at 1 uM after 30 mins in presence of NADPH by LC-MS/MS analysis; format: ADME, microsome; conditions: read-out: Stability
Outline: (§1)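 Compound incubated with liver microsomes for 30 min. Percentage of parent remaining quantified by LC-MS/MS. Means of duplicate determinations.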

[5] = Total AUC in Sprague-Dawley rat at 10 mg/kg, po by LC-MS/MS analysis; format: ADME, organism-based; design: dose 10 mg/kg, route oral, time AUCmax; conditions: in vivo
Outline: (§2)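 Formulation: ethanol 10%, DMSO 10%, Cremophor EL 10%, […], PEG400 30%. PK parameters taken from composite mean plasma concentration–time profiles, given as mean ± SD.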

CYP2D6 = CYP2D6 (Homo sapiens, UniProt P10635); assay: Inhibition of dextromethorphan O-demethylase activity of CYP2D6 in human liver microsomes at 10 uM preincubated for 5 mins followed by NADPH addition measured after 15 mins by LC-MS/MS analysis; format: ADME; conditions: probe dextromethorphan (O-demethylation)
Outline: (§3)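 Compound incubated with liver microsomes and isotype-specific CYP substrates for 15 min. Activity expressed as percent inhibition relative to incubation without compound. Values are means of duplicates.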

[6] = Volume of distribution at steady state in Sprague-Dawley rat at 1 mg/kg, iv by LC-MS/MS analysis; format: ADME, organism-based; conditions: in vivo, read-out: Vdss
Outline: (§4)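 Rats (n = 4) given 1 mg/kg iv. Vehicle: ethanol 10%, DMSO 10%, Cremophor EL 10%, water 50%, PEG400 30%. Parameters calculated from composite mean plasma concentration–time data, reported as mean ± SD.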

[7] = Cmax in Sprague-Dawley rat at 10 mg/kg, po by LC-MS/MS analysis; format: ADME, organism-based; design: dose 10 mg/kg, route oral; conditions: in vivo; outline: as §2
[8] = Oral bioavailability in Sprague-Dawley rat at 10 mg/kg by LC-MS/MS analysis; format: ADME, organism-based; conditions: in vivo; outline: as §2
[9] = Metabolic stability in dog liver microsomes assessed as parent compound remaining at 1 uM after 30 mins in presence of NADPH by LC-MS/MS analysis; format: ADME, Canis lupus familiaris, microsome; conditions: read-out: Stability; outline: as §1
[10] = molecular target: Voltage-gated inwardly rectifying potassium channel KCNH2 (Homo sapiens, UniProt Q12809); assay: Inhibition of human ERG after 4 hrs by fluorescence polarization assay
Outline: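 hERG channel binding measured by a fluorescence polarization (Predictor) assay. IC50 obtained by four-parameter non-linear regression.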

CYP1A2 = molecular target: T4, CYP1A2 (Homo sapiens, UniProt P05177); assay: Inhibition of phenacetin O-deethylase activity of CYP1A2 in human liver microsomes at 10 uM preincubated for 5 mins followed by NADPH addition measured after 15 mins by LC-MS/MS analysis; format: ADME; conditions: probe phenacetin (O-deethylation); outline: as §3
T4 sequence (P05177 whole entry): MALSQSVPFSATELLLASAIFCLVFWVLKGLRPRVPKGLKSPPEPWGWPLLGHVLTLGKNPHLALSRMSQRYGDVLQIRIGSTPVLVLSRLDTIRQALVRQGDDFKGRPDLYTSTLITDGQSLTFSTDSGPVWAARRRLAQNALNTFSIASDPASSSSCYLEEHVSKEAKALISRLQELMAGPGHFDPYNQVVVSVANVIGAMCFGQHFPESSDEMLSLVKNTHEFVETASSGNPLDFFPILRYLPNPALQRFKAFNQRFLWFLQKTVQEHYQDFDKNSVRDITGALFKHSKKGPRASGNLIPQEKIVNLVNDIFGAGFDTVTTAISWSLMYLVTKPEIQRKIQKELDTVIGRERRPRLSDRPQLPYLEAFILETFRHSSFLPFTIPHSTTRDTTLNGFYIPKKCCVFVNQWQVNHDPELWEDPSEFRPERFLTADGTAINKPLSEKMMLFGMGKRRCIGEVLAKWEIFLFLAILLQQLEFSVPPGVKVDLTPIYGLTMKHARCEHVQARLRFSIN

[11] = Tmax in Sprague-Dawley rat at 10 mg/kg, po by LC-MS/MS analysis; format: ADME, organism-based; conditions: in vivo; outline: as §2
CYP2C9 = CYP2C9 (Homo sapiens, UniProt P11712); assay: Inhibition of tolbutamide 4-hydroxylase activity of CYP2C9 in human liver microsomes at 10 uM preincubated for 5 mins followed by NADPH addition measured after 15 mins by LC-MS/MS analysis; format: ADME; conditions: probe tolbutamide (4-hydroxylation); outline: as §3
CYP2C19 = CYP2C19 (Homo sapiens, UniProt P33261); assay: Inhibition of S-mephenytoin 4-hydroxylase activity of CYP2C19 in human liver microsomes at 10 uM preincubated for 5 mins followed by NADPH addition measured after 15 mins by LC-MS/MS analysis; format: ADME; conditions: probe S-mephenytoin (4-hydroxylation); outline: as §3
[12] = Half life in Sprague-Dawley rat at 1 mg/kg, iv by LC-MS/MS analysis; format: ADME, organism-based; conditions: in vivo; outline: as §4
[13] = Metabolic stability in human liver microsomes assessed as parent compound remaining at 1 uM after 30 mins in presence of NADPH by LC-MS/MS analysis; format: ADME, microsome; conditions: read-out: Stability; outline: as §1
[14] = Metabolic stability in mouse liver microsomes assessed as parent compound remaining at 1 uM after 30 mins in presence of NADPH by LC-MS/MS analysis; format: ADME, microsome; conditions: read-out: Stability; outline: as §1
[15] = Clearance in Sprague-Dawley rat at 1 mg/kg, iv by LC-MS/MS analysis; format: ADME, organism-based; conditions: in vivo; outline: as §4
[16] = Total AUC in Sprague-Dawley rat at 1 mg/kg, iv by LC-MS/MS analysis; format: ADME, organism-based; design: dose 1 mg/kg, route intravenous, time AUCmax; conditions: in vivo; outline: as §4
CYP3A4 = CYP3A4 (Homo sapiens, UniProt P08684); assay: Inhibition of midazolam 1'-hydroxylase activity of CYP3A4 in human liver microsomes at 10 uM preincubated for 5 mins followed by NADPH addition measured after 15 mins by LC-MS/MS analysis; format: ADME; conditions: probe midazolam (1'-hydroxylation); outline: as §3
[17] = Permeability of the compound at 10 uM at pH 7.4 after 5 hrs by PAMPA; format: ADME; conditions: read-out: permeability
Outline: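 PAMPA. Effective permeability calculated after 5 h. Values are the mean of four determinations.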

Chain of Voltage-gated inwardly rectifying potassium channel KCNH2 (Q12809 whole entry): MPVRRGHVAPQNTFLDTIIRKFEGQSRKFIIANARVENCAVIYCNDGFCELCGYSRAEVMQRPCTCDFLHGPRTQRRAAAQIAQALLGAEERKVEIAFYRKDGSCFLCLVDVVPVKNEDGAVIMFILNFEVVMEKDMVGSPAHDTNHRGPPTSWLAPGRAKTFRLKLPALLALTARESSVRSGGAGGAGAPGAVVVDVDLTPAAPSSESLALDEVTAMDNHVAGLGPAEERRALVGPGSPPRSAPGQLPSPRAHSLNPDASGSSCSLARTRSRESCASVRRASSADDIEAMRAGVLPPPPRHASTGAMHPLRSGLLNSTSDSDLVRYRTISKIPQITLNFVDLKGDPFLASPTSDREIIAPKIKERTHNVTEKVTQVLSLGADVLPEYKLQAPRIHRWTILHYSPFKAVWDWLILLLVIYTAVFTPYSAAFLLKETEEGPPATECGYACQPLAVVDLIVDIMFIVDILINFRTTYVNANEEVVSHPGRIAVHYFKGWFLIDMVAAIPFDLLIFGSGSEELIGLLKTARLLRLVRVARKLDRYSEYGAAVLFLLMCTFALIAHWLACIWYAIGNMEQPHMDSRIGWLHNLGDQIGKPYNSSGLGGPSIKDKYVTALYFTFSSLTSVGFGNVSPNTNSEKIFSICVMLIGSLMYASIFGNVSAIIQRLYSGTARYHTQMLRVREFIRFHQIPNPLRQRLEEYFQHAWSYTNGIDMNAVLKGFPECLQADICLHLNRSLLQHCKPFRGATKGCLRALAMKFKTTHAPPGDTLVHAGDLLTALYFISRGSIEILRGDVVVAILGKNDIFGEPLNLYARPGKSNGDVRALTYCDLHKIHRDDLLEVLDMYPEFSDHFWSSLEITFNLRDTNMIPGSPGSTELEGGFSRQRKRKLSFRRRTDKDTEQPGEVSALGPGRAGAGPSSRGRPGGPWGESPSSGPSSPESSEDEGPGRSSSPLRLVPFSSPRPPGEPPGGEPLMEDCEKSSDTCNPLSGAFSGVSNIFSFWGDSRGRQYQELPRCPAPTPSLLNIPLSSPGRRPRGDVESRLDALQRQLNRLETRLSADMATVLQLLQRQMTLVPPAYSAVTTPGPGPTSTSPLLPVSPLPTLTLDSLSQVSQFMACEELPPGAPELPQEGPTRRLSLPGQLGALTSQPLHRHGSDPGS
Chain of CYP3A4 (P08684 whole entry): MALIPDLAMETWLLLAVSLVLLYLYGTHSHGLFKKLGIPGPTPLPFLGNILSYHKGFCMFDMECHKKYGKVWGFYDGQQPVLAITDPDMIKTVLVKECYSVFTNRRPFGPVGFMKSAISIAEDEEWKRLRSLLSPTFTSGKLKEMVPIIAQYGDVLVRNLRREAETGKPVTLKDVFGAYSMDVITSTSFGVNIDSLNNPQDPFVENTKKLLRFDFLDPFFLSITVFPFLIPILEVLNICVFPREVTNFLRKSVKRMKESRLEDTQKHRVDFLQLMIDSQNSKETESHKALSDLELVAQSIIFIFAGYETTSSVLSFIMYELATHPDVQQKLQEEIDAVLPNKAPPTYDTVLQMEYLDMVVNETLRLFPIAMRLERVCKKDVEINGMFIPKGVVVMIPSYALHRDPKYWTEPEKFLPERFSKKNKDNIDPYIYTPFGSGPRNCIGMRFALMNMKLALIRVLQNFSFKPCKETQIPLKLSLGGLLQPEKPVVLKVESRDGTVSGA
Chain of CYP2C19 (P33261 whole entry): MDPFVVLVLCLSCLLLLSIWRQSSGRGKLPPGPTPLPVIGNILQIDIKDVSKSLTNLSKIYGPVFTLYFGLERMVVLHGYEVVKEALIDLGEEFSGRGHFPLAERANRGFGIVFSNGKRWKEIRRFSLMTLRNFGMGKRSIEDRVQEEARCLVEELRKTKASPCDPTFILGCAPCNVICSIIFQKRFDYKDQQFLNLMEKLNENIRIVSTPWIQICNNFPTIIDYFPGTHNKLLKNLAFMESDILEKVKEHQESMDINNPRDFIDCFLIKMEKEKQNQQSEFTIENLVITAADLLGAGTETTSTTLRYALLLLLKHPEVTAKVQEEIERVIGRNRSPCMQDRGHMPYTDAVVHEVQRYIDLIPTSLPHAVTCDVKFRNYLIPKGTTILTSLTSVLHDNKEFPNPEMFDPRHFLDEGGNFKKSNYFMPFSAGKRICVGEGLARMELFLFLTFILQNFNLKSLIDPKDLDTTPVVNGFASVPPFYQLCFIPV
Chain of CYP2D6 (P10635 whole entry): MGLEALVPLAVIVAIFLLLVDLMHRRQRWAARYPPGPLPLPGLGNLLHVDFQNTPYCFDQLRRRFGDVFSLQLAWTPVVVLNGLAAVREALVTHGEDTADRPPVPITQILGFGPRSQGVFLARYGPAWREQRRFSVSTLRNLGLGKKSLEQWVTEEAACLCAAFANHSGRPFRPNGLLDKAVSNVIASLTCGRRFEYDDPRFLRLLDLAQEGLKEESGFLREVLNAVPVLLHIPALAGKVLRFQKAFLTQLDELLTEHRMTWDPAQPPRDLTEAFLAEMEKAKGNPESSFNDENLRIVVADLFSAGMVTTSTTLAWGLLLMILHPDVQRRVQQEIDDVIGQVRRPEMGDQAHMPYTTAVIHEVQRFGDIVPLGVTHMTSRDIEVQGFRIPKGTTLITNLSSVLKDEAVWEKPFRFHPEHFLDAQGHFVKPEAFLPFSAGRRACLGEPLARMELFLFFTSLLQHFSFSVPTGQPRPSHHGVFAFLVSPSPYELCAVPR
Chain of CYP2C9 (P11712 whole entry): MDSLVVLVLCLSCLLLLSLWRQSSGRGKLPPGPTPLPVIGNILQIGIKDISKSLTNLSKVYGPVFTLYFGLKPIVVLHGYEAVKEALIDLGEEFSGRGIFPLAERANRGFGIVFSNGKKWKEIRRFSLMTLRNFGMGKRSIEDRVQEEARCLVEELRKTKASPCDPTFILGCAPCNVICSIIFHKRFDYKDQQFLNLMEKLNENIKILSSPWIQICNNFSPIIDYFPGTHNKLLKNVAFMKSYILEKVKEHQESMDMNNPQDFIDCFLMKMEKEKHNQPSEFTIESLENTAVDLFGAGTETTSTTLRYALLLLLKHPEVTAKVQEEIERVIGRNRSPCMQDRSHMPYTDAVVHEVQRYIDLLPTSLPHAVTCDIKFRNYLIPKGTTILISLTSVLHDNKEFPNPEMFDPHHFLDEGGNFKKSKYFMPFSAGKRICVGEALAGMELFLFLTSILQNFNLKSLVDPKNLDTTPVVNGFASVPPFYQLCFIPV

| EC50 [1] [µM] | EC50 [2] [µM] | EC50 [3] [µM] | Structure (SMILES) | other results |
| --- | --- | --- | --- | --- |
| > 10 | 0.004 | > 10 | Cc1cc(SC(Cc2cc(F)ccc2F)c2ccc(-c3ccc(F)cc3)cc2)ccc1OCC(=O)O (stereo not given) | – |
| > 10 | 0.038 | > 10 | Cc1cc(SC(Cc2cc(C(F)(F)F)ccc2F)c2ccc(-c3ccc(F)cc3)cc2)ccc1OCC(=O)O (stereo not given) | – |
| > 10 | 0.0095 | > 10 | Cc1cc(SC(Cc2cc(Cl)ccc2Cl)c2ccc(-c3cc(F)c(F)c(F)c3)cc2)ccc1OCC(=O)O (stereo not given) | – |
| > 10 | 0.065 | > 10 | Cc1cc(SC(Cc2cc(F)c(F)c(F)c2)c2ccc(-c3ccc(F)cc3)cc2)ccc1OCC(=O)O (stereo not given) | – |
| > 10 | 0.0058 | > 10 | Cc1cc(SC(Cc2cc(C(F)(F)F)ccc2F)c2ccc(-c3cccc(C(F)(F)F)c3)cc2)ccc1OCC(=O)O (stereo not given) | – |
| > 10 | 0.007 | > 10 | Cc1cc(SC(Cc2ccccc2)c2ccc(-c3ccc(F)cc3)cc2)ccc1OCC(=O)O (stereo not given) | – |
| > 10 | – | > 10 | Cc1cc(SC(Cc2ccccc2)c2ccc(-c3ccc(C(F)(F)F)cc3)nc2)ccc1OCC(=O)O (stereo not given) | – |
| > 10 | 0.0069 | > 10 | Cc1cc(SC(Cc2cc(Cl)ccc2F)c2ccc(-c3cc(F)c(F)c(F)c3)cc2)ccc1OCC(=O)O (stereo not given) | – |
| > 10 | 0.025 | > 10 | Cc1cc(SC(Cc2cc(Cl)ccc2F)c2ccc(-c3ccc(F)cc3)cc2)ccc1OCC(=O)O (stereo not given) | – |
| > 10 | – | > 10 | Cc1cc(SC(Cc2ccccc2)c2ccc(-c3ccc(C(F)(F)F)cc3)cc2)ccc1OCC(=O)O (stereo not given) | remaining at 0.5 h, 1 µM [4]: > 100%; AUC [5]: 12500 ng·h/mL; inhibition at 0.25 h, 10 µM (CYP2D6): 0%; Vd [6]: 1 L/kg; Cmax [7]: 2320 ng/mL; bioavailability [8]: 32.6%; remaining at 0.5 h, 1 µM [9]: > 100%; IC50 [10]: > 10 µM; inhibition at 0.25 h, 10 µM (CYP1A2): 1.5%; Tmax [11]: 4.5 h; inhibition at 0.25 h, 10 µM (CYP2C9): 35.5%; inhibition at 0.25 h, 10 µM (CYP2C19): 4.3%; half-life [12]: 3.6 h; remaining at 0.5 h, 1 µM [13]: 99.8%; remaining at 0.5 h, 1 µM [14]: > 100%; clearance [15]: 4 mL/min/kg; AUC [16]: 3830 ng·h/mL; inhibition at 0.25 h, 10 µM (CYP3A4): 7.3%; Papp at 5 h, 10 µM [17]: 9.54 ×10⁻⁶ cm/s |
| > 10 | 0.012 | > 10 | Cc1cc(SC(Cc2cc(F)c(F)c(F)c2)c2ccc(-c3cccc(C(F)(F)F)c3)cc2)ccc1OCC(=O)O (stereo not given) | – |
